pIC50: −log10 of the molar value. Calls of active or inactive are those of the source. No cut-off for these calls is given here.
Assays:
[1] = target: Nucleotide-binding oligomerization domain-containing protein 2 (Homo sapiens, UniProt Q9HC29); assay: Antagonist activity at human NOD2 stably expressed in HEK293 cells co-expressing secreted alkaline phosphatase assessed as NF-kappaB induction by liquid handler-assisted reporter gene assay; type: cell-based
[2] = target: T1, Nucleotide-binding oligomerization domain-containing protein 1 (Homo sapiens, UniProt Q9Y239); assay: Antagonist activity at human NOD1 stably expressed in HEK293 cells co-expressing secreted alkaline phosphatase assessed as NF-kappaB induction by liquid handler-assisted reporter gene assay; type: cell-based
T1 sequence (Q9Y239 whole entry): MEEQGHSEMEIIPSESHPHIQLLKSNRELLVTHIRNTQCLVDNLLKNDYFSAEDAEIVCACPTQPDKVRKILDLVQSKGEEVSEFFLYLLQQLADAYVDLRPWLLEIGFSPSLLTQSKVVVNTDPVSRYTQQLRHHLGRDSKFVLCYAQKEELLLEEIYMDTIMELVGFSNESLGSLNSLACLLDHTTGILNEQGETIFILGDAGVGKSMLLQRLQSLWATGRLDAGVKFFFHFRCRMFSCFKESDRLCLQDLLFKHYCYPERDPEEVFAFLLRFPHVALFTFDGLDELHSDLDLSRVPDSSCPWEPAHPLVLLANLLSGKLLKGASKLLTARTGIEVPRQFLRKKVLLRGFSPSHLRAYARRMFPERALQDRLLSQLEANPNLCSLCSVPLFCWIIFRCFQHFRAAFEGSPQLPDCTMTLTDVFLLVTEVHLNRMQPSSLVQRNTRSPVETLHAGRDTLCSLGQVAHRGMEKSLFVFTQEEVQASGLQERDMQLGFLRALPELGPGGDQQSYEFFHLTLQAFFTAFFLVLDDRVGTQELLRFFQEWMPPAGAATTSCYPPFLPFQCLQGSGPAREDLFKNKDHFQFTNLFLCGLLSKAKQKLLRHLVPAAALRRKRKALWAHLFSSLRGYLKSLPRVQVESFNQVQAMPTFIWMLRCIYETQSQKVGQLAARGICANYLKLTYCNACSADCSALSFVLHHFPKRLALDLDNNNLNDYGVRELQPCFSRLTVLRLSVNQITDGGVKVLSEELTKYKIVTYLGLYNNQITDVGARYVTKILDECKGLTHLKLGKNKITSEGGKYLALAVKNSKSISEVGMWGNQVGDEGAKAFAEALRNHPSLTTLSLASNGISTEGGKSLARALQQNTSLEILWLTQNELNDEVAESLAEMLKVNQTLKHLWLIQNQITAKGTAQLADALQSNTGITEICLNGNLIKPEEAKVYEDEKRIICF

[3] = target: T2, Toll-like receptor 8 (Homo sapiens) (UniProt Q9NR97); assay: Induction of TLR8-mediated IL-12p40 in human PBMC after 12 hrs by immunoassay
T2 sequence (whole entry): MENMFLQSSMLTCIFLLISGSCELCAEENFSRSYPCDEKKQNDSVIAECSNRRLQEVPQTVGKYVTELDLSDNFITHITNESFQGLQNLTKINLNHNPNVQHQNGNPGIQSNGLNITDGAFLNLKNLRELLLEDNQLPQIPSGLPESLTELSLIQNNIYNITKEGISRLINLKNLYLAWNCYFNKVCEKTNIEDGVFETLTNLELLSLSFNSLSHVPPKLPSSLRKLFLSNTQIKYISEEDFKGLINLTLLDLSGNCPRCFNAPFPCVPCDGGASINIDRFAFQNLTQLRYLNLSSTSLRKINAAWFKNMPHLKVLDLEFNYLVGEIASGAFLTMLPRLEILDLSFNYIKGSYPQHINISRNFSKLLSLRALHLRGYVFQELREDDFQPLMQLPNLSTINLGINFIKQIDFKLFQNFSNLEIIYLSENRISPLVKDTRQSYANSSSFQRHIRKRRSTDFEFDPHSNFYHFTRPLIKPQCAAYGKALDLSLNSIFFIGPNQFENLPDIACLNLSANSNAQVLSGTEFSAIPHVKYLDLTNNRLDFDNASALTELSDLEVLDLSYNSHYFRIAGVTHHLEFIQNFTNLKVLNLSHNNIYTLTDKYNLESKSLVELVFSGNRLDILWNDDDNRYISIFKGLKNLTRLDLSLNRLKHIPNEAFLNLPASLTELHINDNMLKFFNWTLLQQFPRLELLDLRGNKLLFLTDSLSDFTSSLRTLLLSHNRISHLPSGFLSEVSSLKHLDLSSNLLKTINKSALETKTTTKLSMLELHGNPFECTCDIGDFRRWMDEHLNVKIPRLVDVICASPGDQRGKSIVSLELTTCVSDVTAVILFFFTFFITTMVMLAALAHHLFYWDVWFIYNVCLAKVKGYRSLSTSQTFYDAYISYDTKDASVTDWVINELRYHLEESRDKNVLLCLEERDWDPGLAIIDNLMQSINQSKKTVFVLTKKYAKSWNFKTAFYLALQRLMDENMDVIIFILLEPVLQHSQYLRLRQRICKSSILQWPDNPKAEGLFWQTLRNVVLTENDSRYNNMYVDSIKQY
Procedure, shortened: (§1)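 Fresh PBMCs were isolated from venous blood on Ficoll-Hypaque gradients and plated at 10^5 cells in 100 µL per well. They were stimulated 12 h with graded compound concentrations. Centrifuged supernatants were assayed in duplicate by multiplexed analyte-specific cytokine bead array.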

[4] = target: T2, Toll-like receptor 8 (Homo sapiens); assay: Induction of TLR8-mediated IFN-gamma in human PBMC after 12 hrs by immunoassay; procedure, shortened: as §1
[5] = Upregulation of CD69 expression in human NK cells at 0.1 to 10 ug/ml measured after overnight incubation by flow cytometry; type: functional, cell-based
Procedure, shortened: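 Heparin-anticoagulated whole blood from healthy volunteers was stimulated with graded concentrations at 37 °C overnight. It was then stained 30 min at 37 °C in the dark with CD3-PE, CD56-APC and CD69-PE-Cy7, followed by one-step erythrocyte lysis and fixation. NK cells were gated as CD3-CD56+ from 100,000 events. Values are means of duplicates from a representative experiment.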

Sequence of Nucleotide-binding oligomerization domain-containing protein 2 (Q9HC29 whole entry, the tested form may be a part): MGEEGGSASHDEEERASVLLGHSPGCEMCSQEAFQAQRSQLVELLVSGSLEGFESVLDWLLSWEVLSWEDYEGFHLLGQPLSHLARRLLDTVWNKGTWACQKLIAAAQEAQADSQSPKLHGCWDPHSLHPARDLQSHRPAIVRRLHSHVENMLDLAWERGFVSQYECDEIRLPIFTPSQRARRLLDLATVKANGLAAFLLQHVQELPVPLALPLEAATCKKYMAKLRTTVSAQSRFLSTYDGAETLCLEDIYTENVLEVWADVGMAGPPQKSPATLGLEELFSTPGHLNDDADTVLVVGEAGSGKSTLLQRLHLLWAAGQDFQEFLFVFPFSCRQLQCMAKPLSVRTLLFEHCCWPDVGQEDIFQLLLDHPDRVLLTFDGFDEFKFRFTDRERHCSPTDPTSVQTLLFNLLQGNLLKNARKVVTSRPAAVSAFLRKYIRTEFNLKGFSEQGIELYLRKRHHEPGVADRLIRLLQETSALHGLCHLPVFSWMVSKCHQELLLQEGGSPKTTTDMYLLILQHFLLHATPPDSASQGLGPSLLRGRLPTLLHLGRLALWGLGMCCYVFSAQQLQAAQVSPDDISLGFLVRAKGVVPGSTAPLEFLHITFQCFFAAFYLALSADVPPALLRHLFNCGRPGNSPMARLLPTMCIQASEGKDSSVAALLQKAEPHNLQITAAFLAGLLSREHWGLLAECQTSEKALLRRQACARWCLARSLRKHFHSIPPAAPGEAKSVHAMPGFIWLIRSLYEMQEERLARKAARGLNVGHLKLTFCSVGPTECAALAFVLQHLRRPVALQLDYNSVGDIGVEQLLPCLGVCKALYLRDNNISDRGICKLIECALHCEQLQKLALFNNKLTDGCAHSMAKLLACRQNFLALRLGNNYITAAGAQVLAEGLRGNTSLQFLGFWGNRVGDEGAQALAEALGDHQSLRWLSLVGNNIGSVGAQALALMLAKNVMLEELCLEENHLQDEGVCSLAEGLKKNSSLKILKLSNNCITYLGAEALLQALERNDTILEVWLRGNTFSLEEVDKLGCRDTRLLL

pIC50 [1] | pIC50 [2] | Activity [3] | Activity [4] | Structure (SMILES) | Activity [5]
< 5.00 | < 5.00 |  |  | CCCCCn1c(N)nc2ccc3ccccc3c21 | 
< 5.00 | < 5.00 |  |  | CCCCCn1c(N)nc2c(Cc3ccccc3)cccc21 | 
 |  | Active | Active | CCCCCn1c(N)nc2c(C)cccc21 | inactive
< 5.00 | < 5.00 |  |  | CCCCCn1c(N)nc2c(-c3ccccc3)cccc21 | 
< 5.00 | < 5.00 |  |  | CCCCCn1c(N)nc2c(OCc3ccccc3)cccc21 | 
< 5.00 | < 5.00 |  |  | CCCCCn1c(NC(C)=O)nc2ccccc21 | 
< 5.00 | < 5.00 |  |  | CCCCCn1c(N)nc2cc3ccccc3cc21 | 
